20 compounds from PubChem BioAssay can be followed below.

A number with no mark means an inactive call. Inconclusive results are not listed. Activity calls are given as the source filed them.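 The calls were made as follows, unless noted: active = inhibition over a set limit, the all-compound mean plus 3 SD, in both replicate runs; inconclusive = over that limit in just one replicate run; inactive = at or under that limit in both runs.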

Experiment [1] is described as follows: S. cerevisiae growth inhibition in permissive medium (OD615), pilot counter-assay for S. cerevisiae lifespan shortening project, permissive growth control (AID 705;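 active = growth inhibition above 25% in both replicates, a cutoff set 3 SD above the mean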). The settings on record: OD615, 24 h, at 10 µM, hits give high values. Put shortly: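 Test system: Saccharomyces cerevisiae strain carrying genetically modified DeaD replicative-lifespan system; buffer or medium: SC raffinose/galactose permissive medium; dosing: one dose 10 µM, DMSO 0.25% final; times: 24 h exposure, 30 °C; measured by: OD at 615 nm; read-out basis: growth inhibition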

Experiment [2] is described as follows: S. cerevisiae growth inhibition in restrictive medium, OD615, pilot screen, restrictive growth control, yeast lifespan reduction project (AID 706;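 active = growth inhibition above a set limit, 3 SD over mean compound inhibition, in both replicates, cut at about 43% in these data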;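 also: modified DeaD lifespan yeast strain shifted to restrictive glucose medium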). The conditions noted are these: OD615, 48 h, at 10 µM, hits give high values. Put shortly: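 material = engineered S. cerevisiae DeaD strain | buffer or medium = glucose-based CSMM-D restrictive medium | dosing = one concentration, 10 µM final, 0.25% DMSO | schedule = 4 h pre-growth plus 48 h compound exposure, 30 °C | detection = OD615 absorbance reading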

Experiment [3] in a line: doxorubicin toxicity protection in MRP-1 cells – H69AR cells, CellTiter-Glo, duplicate, MRP-1 activator project, pilot screen (AID 807;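 active = viability increase at or above a cutoff of the median across tested compounds plus 3 SD, cut at about 8.5% in these data, passing the limit was not always enough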;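 also: compound pretreatment 18-22 h then 72 h combined with doxorubicin; 0% = doxorubicin alone and 100% = vehicle without doxorubicin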). The settings on record: H69AR viability with doxorubicin, CellTiter-Glo luminescence; at 10 µM; hits give high values.
Experiment [4] in a line: viability of PTEN-null HCT116 cells – cell-based, HCT116 clonal line, CellTiter-Glo, pilot screen (AID 824;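 active = viability at or below 27.92% in each of two runs, the all-compound median minus 4 SD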;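 also: 0% = 20 µM Hyamine control and 100% = vehicle cell control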). The settings on record: HCT116 PTEN-deleted viability, 60 h, at 10 µM, hits give low values. In general terms: In ATP-based viability assays light output follows the ATP content of the culture.
Experiment [5] is described as follows: RAM pathway blockade in budding yeast – dse1pr::URA3 reporter, 5-FOA selection, pilot screen (AID 869).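 Also: 0% = DMSO wells with no growth and 100% = 10 µM 1-NA-PP1 with full growth; RAM network block rescues cells from 5-FOA so hits raise OD615 growth.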 The settings on record: S. cerevisiae dse1pr::URA3 5-FOA growth, OD615, 2 d; at 10 µM; hits give high values; strain carries analog-sensitive mutant Cbk1 kinase.
Experiment [6] is described as follows: RAM signaling pathway blockade in yeast – S. cerevisiae, Pdr1DBD-CYC8 efflux-inhibited sensitized strain, primary screen (AID 1298;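 active = RAM network inhibition above 8.4% in each of two replicates, 3 SD over the compound average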;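 also: 0% = DMSO untreated cells without growth and 100% = 10 µM 1-NA-PP1 full growth; higher means more yeast growth rescued from 5-FOA killing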). The settings on record: S. cerevisiae cbk1-as DSE1-URA3 strain, 5-FOA growth OD615, 2 d; at 50 µM; hits give high values.

Regarding `CCOC(=O)N1CCN(S(=O)(=O)c2cc(Br)cc3c2N(C(=O)C2CC2)CC3)CC1`, the growth inhibition was -3.63% in experiment [1] and 7.68% in experiment [2]. For the same compound, in experiment [3], the viability increase was -1.65%. Besides, the viability (in general, a read-out of living cells in per cent, often relative to untreated cells) in experiment [4] is 99.5%. In experiment [5], the inhibition (commonly the relative decrease from the control value, in per cent) was 0.715%. Besides, the RAM network inhibition in experiment [6] was 5.87%.
As to `c1ccc(-n2nnnc2-n2ccnc2)cc1`, the growth inhibition in experiment [1] was 3.38%; in experiment [2] it was 1.55%. For the same compound, the viability increase in experiment [3] is -0.62%. The viability in experiment [4] was 109%. Besides, the inhibition in experiment [5] is 0.76%. In addition, the RAM network inhibition in experiment [6] is 0.92%.
Turning to `CCn1c(=O)c2c3c(sc2n2c(SCc4ccc(F)cc4)nnc12)CCCC3`, the results for the growth inhibition in experiment [1] and in experiment [2] were -17.7% and -16.7%, respectively. Moreover, the viability increase in experiment [3] is -7.59%. The viability in experiment [4] is 25.7% (active). For the same compound, in experiment [5], the inhibition was 2.28%. Also, the RAM network inhibition in experiment [6] is 3.4%.
As to `CCOC(=O)c1c(O)c2c(n(Cc3ccco3)c1=O)CCCC2`, the growth inhibition in experiment [1] is -8.59%; in experiment [2] it was 4.38%. Besides, in experiment [3], the viability increase is -0.86%. The viability in experiment [4] was 102%. For the same compound, the inhibition in experiment [5] was -0.075%. For the same compound, the RAM network inhibition in experiment [6] is -1.18%.
Regarding `O=C(CSc1nc(-c2ccncc2)nn1CC(=O)N1CCCCC1)NC1CCCC1`, the results for the growth inhibition in experiment [1] and in experiment [2] were -4.01% and -16.2%, respectively. Further, the viability increase in experiment [3] was -4.19%. For the same compound, in experiment [4], the viability was 88%. The inhibition in experiment [5] is 1.07%. Also, in experiment [6], the RAM network inhibition was -1.59%.
For `CCCn1c(C(C)NC(=O)c2ccccc2)nc2ccccc21` (stereo not given), the growth inhibition in experiment [1] was -8.46%; in experiment [2], -6.87%. In experiment [3], the viability increase was -2.18%. In addition, the viability in experiment [4] is 97.6%. Further, the inhibition in experiment [5] was 2.92%. Also, the RAM network inhibition in experiment [6] is 5.38%.
Consider `Cc1ccc(C(=O)COC(=O)c2ccc(Br)o2)cc1C`, for which the growth inhibition in experiment [1] is -5.44%; in experiment [2], -2.75%. The viability increase in experiment [3] was 1.02%. For the same compound, the viability in experiment [4] is 100%. In addition, in experiment [5], the inhibition is 2.77%. The RAM network inhibition in experiment [6] was 1.29%.
On to `O=S(=O)(NCCc1csc(-c2cccnc2)n1)c1ccc2c(c1)OCCO2`, for which the figures for the growth inhibition in experiment [1] and in experiment [2] were -5.61% and 8.38%, respectively. Also, in experiment [3], the viability increase is -0.72%. Moreover, the viability in experiment [4] was 95.5%. Also, the inhibition in experiment [5] was 1.71%. In addition, in experiment [6], the RAM network inhibition was -0.63%.
For `COc1ccccc1C(=O)C(O)c1ccccc1OC` (stereo not given), the growth inhibition was -8.34% in experiment [1] and 0.335% in experiment [2]. In experiment [3], the viability increase was 0.03%. Moreover, the viability in experiment [4] is 94.4%. In addition, the inhibition in experiment [5] was 0.755%. Further, the RAM network inhibition in experiment [6] is 5.17%.
For the compound `O=C(NCc1cccc(F)c1)c1noc2c1CCCC2`, the results for the growth inhibition in experiment [1] and in experiment [2] were -12.1% and -19.5%, respectively. The viability increase in experiment [3] was -4.68%. Moreover, the viability in experiment [4] was 32.7%. The inhibition in experiment [5] is 0.33%. The RAM network inhibition in experiment [6] was 3.14%.
As to `CC1(C)CC(=O)C=C(Nc2cc(-c3ccccc3)[nH]n2)C1`, the results for the growth inhibition in experiment [1] and in experiment [2] were -9.89% and 3.12%, respectively. Also, the viability increase in experiment [3] was -6.97%. In addition, in experiment [4], the viability was 93.4%. In addition, in experiment [5], the inhibition is -0.355%. Further, the RAM network inhibition in experiment [6] is 2.78%.
In the case of `CC(C)CC(NC(=O)C1CCCCC1)C(=O)NCc1ccccn1` (stereo not given), the growth inhibition in experiment [1] is 1.21%; in experiment [2], -10.9%. For the same compound, the viability increase in experiment [3] was -4.03%. For the same compound, in experiment [4], the viability was 94.4%. The inhibition in experiment [5] is 1.04%. Besides, the RAM network inhibition in experiment [6] is -0.2%.
As to `COc1ccc(CCNC(=O)c2oc3ccc(S(=O)(=O)N4CCOCC4)cc3c2C)cc1OC`, the growth inhibition was -0.835% in experiment [1] and -1.39% in experiment [2]. The viability increase in experiment [3] was -4.32%. The viability in experiment [4] was 78.8%. Also, the inhibition in experiment [5] is 1.17%. The RAM network inhibition in experiment [6] was 3.69%.
Turning to `COC(=O)CCc1nc2ccccc2[nH]c1=O`, the growth inhibition in experiment [1] was -6.03%; in experiment [2] it was -5.04%. In addition, the viability increase in experiment [3] was -0.31%. Further, the viability in experiment [4] is 100%. In addition, the inhibition in experiment [5] is 1.4%. Further, the RAM network inhibition in experiment [6] is 2.15%.
Take `O=C(CSc1nc2c(c(=O)n1-c1ccc(Br)cc1)SCC2)NCc1ccco1`: the growth inhibition in experiment [1] is -0.48%; in experiment [2] it was -1.07%. The viability increase in experiment [3] is -3.54%. The viability in experiment [4] was 77.4%. In addition, in experiment [5], the inhibition is 0.41%. For the same compound, in experiment [6], the RAM network inhibition was 5.24%.
Turning to `Cc1cccc(N(CC(=O)Nc2c(C)n(C)n(-c3ccccc3)c2=O)S(C)(=O)=O)c1`, the growth inhibition is -9.29% in experiment [1] and -0.62% in experiment [2]. Further, the viability increase in experiment [3] is -0.12%. Besides, in experiment [4], the viability is 106%. The inhibition in experiment [5] is 1.61%. Moreover, the RAM network inhibition in experiment [6] is 1.64%.
On to `CC(Oc1ccc(Cl)cc1)C(=O)Nc1nccs1` (stereo not given), for which the values for the growth inhibition in experiment [1] and in experiment [2] were -5.8% and -5.78%, respectively. For the same compound, in experiment [3], the viability increase is -1.86%. Moreover, in experiment [4], the viability is 87%. For the same compound, in experiment [5], the inhibition was 1.31%. Further, the RAM network inhibition in experiment [6] was 2.7%.
With `CCCOc1ccc(/C(O)=C2/C(=O)C(=O)N(CCN(C)C)C2c2ccco2)cc1` (stereo not given), the growth inhibition in experiment [1] is -0.855%; in experiment [2] it was 13.9%. Besides, the viability increase in experiment [3] is -4.27%. Also, in experiment [4], the viability is 99.6%. Further, in experiment [5], the inhibition was -0.28%. Besides, in experiment [6], the RAM network inhibition was -1.54%.
With `CN1CCN(C(=O)c2c(NC(=O)c3ccco3)sc3c2CCC(C(C)(C)C)C3)CC1` (stereo not given), the figures for the growth inhibition in experiment [1] and in experiment [2] were -11.3% and 1.13%, respectively. For the same compound, the viability increase in experiment [3] is -2.04%. Also, the viability in experiment [4] was 79.9%. Also, the inhibition in experiment [5] is -0.17%. Besides, in experiment [6], the RAM network inhibition is 0.15%.
For `CCN(Cc1ccccc1)S(=O)(=O)c1ccc(C(=O)Nc2nnc(C3CC3)o2)cc1`, the growth inhibition is -5.06% in experiment [1] and -18.6% in experiment [2]. Also, the viability increase in experiment [3] is -4.27%. For the same compound, in experiment [4], the viability was 22.8% (active). Besides, the inhibition in experiment [5] was 2.35%. For the same compound, in experiment [6], the RAM network inhibition was 5.05%.
